Columns and labels:
SK-OV-3 = assay: Growth inhibition of human SKOV3 cells after 48 hrs by sulforhodamine B assay; format: functional; details: SK-OV-3, 48 h
How it was run: (§1)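 NCI screen panel. Five 10-fold concentrations from 10^-4 to 10^-8 M. Exposure for the last 48 h of a 72 h incubation. Growth estimated by sulforhodamine B protein assay. GI50 is the concentration giving 50% growth inhibition. Where that level was not reached or was exceeded, the value is given as above or below the highest or lowest concentration tested.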

OVCAR-3 = assay: Growth inhibition of human OVCAR-3 cells after 48 hrs by sulforhodamine B assay; format: functional; details: OVCAR-3, 48 h; how it was run: as §1
UACC-62 = assay: Growth inhibition of human UACC62 cells after 48 hrs by sulforhodamine B assay; format: functional; details: UACC-62, 48 h
How it was run: (§2)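 NCI in vitro panel screen. Compounds tested at five 10-fold dilutions, 10^-4 to 10^-8 M. Cells in 96-well plates were exposed for the last 48 h of a 72 h incubation. Viability/growth was read by sulforhodamine B protein assay. GI50 is the concentration giving 50% growth inhibition. Values beyond the tested range are reported as greater or less than the maximum or minimum concentration.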

SR = assay: Growth inhibition of human SR cells after 48 hrs by sulforhodamine B assay; format: functional; how it was run: as §2
SK-MEL-5 = assay: Growth inhibition of human SK-MEL-5 cells after 48 hrs by sulforhodamine B assay; format: functional; details: SK-MEL-5, 48 h; how it was run: as §1
HCT-15 = assay: Growth inhibition of human HCT15 cells after 48 hrs by sulforhodamine B assay; format: functional; details: HCT-15, 48 h; how it was run: as §1
NCI-H23 = assay: Growth inhibition of human NCI-H23 cells after 48 hrs by sulforhodamine B assay; format: functional; details: NCI-H23, 48 h; how it was run: as §1
SF-268 = assay: Growth inhibition of human SF268 cells after 48 hrs by sulforhodamine B assay; format: functional; details: SF-268, 48 h; how it was run: as §1
MCF7 = assay: Growth inhibition of human MCF7 cells after 48 hrs by sulforhodamine B assay; format: functional; details: MCF7, 48 h; how it was run: as §1
SK-MEL-28 = assay: Growth inhibition of human SK-MEL-28 cells after 48 hrs by sulforhodamine B assay; format: functional; details: SK-MEL-28, 48 h; how it was run: as §1
MOLT-4 = assay: Growth inhibition of human MOLT4 cells after 48 hrs by sulforhodamine B assay; format: functional; details: MOLT-4, 48 h; how it was run: as §1
K562 = assay: Growth inhibition of human K562 cells after 48 hrs by sulforhodamine B assay; format: functional; details: K562, 48 h; how it was run: as §1
SW-620 = assay: Growth inhibition of human SW620 cells after 48 hrs by sulforhodamine B assay; format: functional; details: SW-620, 48 h; how it was run: as §2
SK-MEL-2 = assay: Growth inhibition of human SK-MEL-2 cells after 48 hrs by sulforhodamine B assay; format: functional; details: SK-MEL-2, 48 h; how it was run: as §1
COLO 205 = assay: Growth inhibition of human COLO205 cells after 48 hrs by sulforhodamine B assay; format: functional; details: COLO 205, 48 h; how it was run: as §1
RXF 393 = assay: Growth inhibition of human RXF393 cells after 48 hrs by sulforhodamine B assay; format: functional; details: RXF 393, 48 h; how it was run: as §1
BT-549 = assay: Growth inhibition of human BT549 cells after 48 hrs by sulforhodamine B assay; format: functional; details: BT-549, 48 h; how it was run: as §1
A549 = assay: Growth inhibition of human A549 cells after 48 hrs by sulforhodamine B assay; format: functional; details: A549, 48 h; how it was run: as §1
HT-29 = assay: Growth inhibition of human HT-29 cells after 48 hrs by sulforhodamine B assay; format: functional; details: HT-29, 48 h; how it was run: as §1
LOX IMVI = assay: Growth inhibition of human LOXIMVI cells after 48 hrs by sulforhodamine B assay; format: functional; how it was run: as §1
TK-10 = assay: Growth inhibition of human TK10 cells after 48 hrs by sulforhodamine B assay; format: functional; details: TK-10, 48 h; how it was run: as §2
MDA-MB-435 = assay: Growth inhibition of human MDA-MB-435 cells after 48 hrs by sulforhodamine B assay; format: functional; details: MDA-MB-435, 48 h; how it was run: as §1
SNB-75 = assay: Growth inhibition of human SNB75 cells after 48 hrs by sulforhodamine B assay; format: functional; details: SNB-75, 48 h; how it was run: as §2
UO-31 = assay: Growth inhibition of human UO31 cells after 48 hrs by sulforhodamine B assay; format: functional; details: UO-31, 48 h; how it was run: as §2
ACHN = assay: Growth inhibition of human ACHN cells after 48 hrs by sulforhodamine B assay; format: functional; how it was run: as §1
HOP-92 = assay: Growth inhibition of human HOP92 cells after 48 hrs by sulforhodamine B assay; format: functional; details: HOP-92, 48 h; how it was run: as §1
SN12C = assay: Growth inhibition of human SN12C cells after 48 hrs by sulforhodamine B assay; format: functional; how it was run: as §2
EKVX = assay: Growth inhibition of human EKVX cells after 48 hrs by sulforhodamine B assay; format: functional; how it was run: as §1
T47D = assay: Growth inhibition of human T47D cells after 48 hrs by sulforhodamine B assay; format: functional; how it was run: as §2
SF-539 = assay: Growth inhibition of human SF539 cells after 48 hrs by sulforhodamine B assay; format: functional; details: SF-539, 48 h; how it was run: as §1
OVCAR-8 = assay: Growth inhibition of human OVCAR8 cells after 48 hrs by sulforhodamine B assay; format: functional; details: OVCAR-8, 48 h; how it was run: as §1
HL-60(TB) = assay: Growth inhibition of human HL-60(TB) cells after 48 hrs by sulforhodamine B assay; format: functional; details: HL-60, 48 h
How it was run: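 NCI 60-cell-line screen protocol: cells exposed to compound at five 10-fold dilutions from 10^-4 to 10^-8 M for the last 48 h of a 72 h incubation. Sulforhodamine B protein assay estimated viability/growth. GI50 (50% growth inhibition) derived; where not reached or exceeded, reported as greater or less than the highest or lowest concentration tested.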

U-251 = assay: Growth inhibition of human U251 cells after 48 hrs by sulforhodamine B assay; format: functional; details: U-251, 48 h; how it was run: as §2
MT4 = assay: Antiproliferative activity against human MT4 cells assessed as reduction of growth by MTT assay; format: functional, cell-based
How it was run: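 MT-4 lymphoblastoid T cells (ATCC) in RPMI 1640 with 10% FCS, penicillin/streptomycin, checked for mycoplasma. 1 × 10⁴ mock-infected cells per well with serial dilutions from a 100 mM DMSO stock. Incubated 4 days at 37 °C, viable cells counted by MTT. IC50 versus untreated controls by linear regression. Mean of three separate experiments.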

NCI-H460 = assay: Growth inhibition of human NCI-H460 cells after 48 hrs by sulforhodamine B assay; format: functional; details: NCI-H460, 48 h; how it was run: as §1
DU-145 = assay: Growth inhibition of human DU145 cells after 48 hrs by sulforhodamine B assay; format: functional; details: DU-145, 48 h; how it was run: as §1
[1] = Growth inhibition of human […] cells after 48 hrs by sulforhodamine B assay; format: functional; how it was run: as §1
SF-295 = assay: Growth inhibition of human SF295 cells after 48 hrs by sulforhodamine B assay; format: functional; details: SF-295, 48 h; how it was run: as §1
NCI-H322M = assay: Growth inhibition of human NCI-H322M cells after 48 hrs by sulforhodamine B assay; format: functional; how it was run: as §1
PC-3 = assay: Growth inhibition of human PC3 cells after 48 hrs by sulforhodamine B assay; format: functional; details: PC-3, 48 h; how it was run: as §1
KM12 = assay: Growth inhibition of human KM12 cells after 48 hrs by sulforhodamine B assay; format: functional; details: KM12, 48 h; how it was run: as §1
MDA-MB-231 = assay: Growth inhibition of human MDA-MB-231 cells after 48 hrs by sulforhodamine B assay; format: functional; details: MDA-MB-231, 48 h; how it was run: as §1
CAKI-1 = assay: Growth inhibition of human Caki1 cells after 48 hrs by sulforhodamine B assay; format: functional; details: CAKI-1, 48 h; how it was run: as §1
IGROV-1 = assay: Growth inhibition of human IGROV1 cells after 48 hrs by sulforhodamine B assay; format: functional; details: IGROV-1, 48 h; how it was run: as §1
SNB-19 = assay: Growth inhibition of human SNB19 cells after 48 hrs by sulforhodamine B assay; format: functional; details: SNB-19, 48 h; how it was run: as §2
OVCAR-4 = assay: Growth inhibition of human OVCAR4 cells after 48 hrs by sulforhodamine B assay; format: functional; details: OVCAR-4, 48 h; how it was run: as §1
CCRF-CEM = assay: Growth inhibition of human CCRF-CEM cells after 48 hrs by sulforhodamine B assay; format: functional; how it was run: as §1
Malme-3M = assay: Growth inhibition of human MALME-3M cells after 48 hrs by sulforhodamine B assay; format: functional; how it was run: as §1

N#CC(C#N)=CN1CCN(C(=O)c2ccco2)C1=S
GI50 (SK-OV-3): 33.1 µM | GI50 (OVCAR-3): 11.2 µM | GI50 (UACC-62): 8.8 µM | GI50 (SR): 2 µM | GI50 (SK-MEL-5): 2.9 µM | GI50 (HCT-15): 5.2 µM | GI50 (NCI-H23): 5.8 µM | GI50 (SF-268): 31.4 µM | GI50 (MCF7): 3.5 µM | GI50 (SK-MEL-28): 12.5 µM | GI50 (MOLT-4): 5.2 µM | GI50 (K562): 6.6 µM | GI50 (SW-620): 5.6 µM | GI50 (SK-MEL-2): 4.3 µM | GI50 (COLO 205): 16.5 µM | GI50 (RXF 393): 2.6 µM | GI50 (BT-549): 6.9 µM | GI50 (A549): 13.5 µM | GI50 (HT-29): 27.7 µM | GI50 (LOX IMVI): 3.3 µM | GI50 (TK-10): 4.6 µM | GI50 (MDA-MB-435): 5.3 µM | GI50 (SNB-75): 40.6 µM | GI50 (UO-31): 10.5 µM | GI50 (ACHN): 9.4 µM | GI50 (HOP-92): 22.4 µM | GI50 (SN12C): 3.1 µM | GI50 (EKVX): 11.9 µM | GI50 (T47D): 21.2 µM | GI50 (SF-539): 2.5 µM | GI50 (OVCAR-8): 14.6 µM | GI50 (HL-60(TB)): 19.8 µM | GI50 (U-251): 6.6 µM | IC50 (MT4): 4.4 µM | GI50 (NCI-H460): 3.3 µM | GI50 (DU-145): 5.5 µM | GI50 [1]: 4.5 µM | GI50 (SF-295): 31.3 µM | GI50 (NCI-H322M): 15.5 µM | GI50 (PC-3): 17.2 µM | GI50 (KM12): 4.1 µM | GI50 (MDA-MB-231): 2.9 µM | GI50 (CAKI-1): 4.8 µM | GI50 (IGROV-1): 6.6 µM | GI50 (SNB-19): 38.7 µM | GI50 (OVCAR-4): 20.1 µM | GI50 (CCRF-CEM): 79.7 µM | GI50 (Malme-3M): 47.8 µM
